What all share (assay type): functional
For assay [1], the system named is Escherichia coli DH5[alpha]. In words: Agonist activity at Escherichia coli DH5alpha (pJN105L + pSC11) LasR assessed as activation of quorum sensing at 10 uM relative to N-(3-oxo)-dodecanoyl HL.
The test system of assay [2] is Escherichia coli DH5[alpha]. The experiment in a line: Antagonist activity at Escherichia coli DH5alpha (pJN105L + pSC11) LasR assessed as inhibition of N-(3-oxo)-dodecanoyl HL-induced quorum sensing activation at 10 uM relative to untreated control.
Assay [3] has as its target T1, Transcriptional activator protein LasR (Pseudomonas aeruginosa (strain ATCC 15692 / PAO1 / 1C / PRS 101 / LMG12228)) (UniProt P25084).
T1 sequence (whole entry): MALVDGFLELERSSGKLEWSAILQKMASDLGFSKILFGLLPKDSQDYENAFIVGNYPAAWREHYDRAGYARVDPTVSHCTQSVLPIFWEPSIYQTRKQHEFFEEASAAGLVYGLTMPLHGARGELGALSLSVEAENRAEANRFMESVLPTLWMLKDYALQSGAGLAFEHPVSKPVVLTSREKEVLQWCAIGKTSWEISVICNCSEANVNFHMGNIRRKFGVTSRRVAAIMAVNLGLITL
In words: Antagonist activity at Pseudomonas aeruginosa PAO1 MW1 (pUM15) LasR assessed as inhibition of N-(3-oxo)-dodecanoyl HL-induced quorum sensing activation at 10 uM relative to untreated control. The gist of the method: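 P. aeruginosa PAO1 MW1 colony grown overnight at 30 °C in LB with MOPS at pH 7 plus carbenicillin (300 µg/mL). Diluted 1:10 and shaken at 37 °C to OD 0.25–0.30. OdDHL added to the subculture at 1 μM final, then plated with test compound. Plates shaken at 37 °C for 8 h, then optical density and fluorescence read.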

In assay [4] the target is T1, Transcriptional activator protein LasR (Pseudomonas aeruginosa (strain ATCC 15692 / PAO1 / 1C / PRS 101 / LMG12228)). The experiment in a line: Agonist activity at Pseudomonas aeruginosa PAO1 MW1 (pUM15) LasR assessed as activation of quorum sensing at 10 uM relative to N-(3-oxo)-dodecanoyl HL. The gist of the method: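 P. aeruginosa PAO1 MW1 grown overnight at 30 °C in LB/MOPS pH 7 with carbenicillin (300 µg/mL). Subcultured 1:10 at 37 °C to OD 0.25–0.30 and plated with compound only, no native ligand. Incubated with shaking at 37 °C for 8 h. OD and fluorescence then read.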

Assay [5] concerns the target T2, Transcriptional activator protein LuxR (Aliivibrio fischeri) (UniProt P12746).
T2 sequence (whole entry): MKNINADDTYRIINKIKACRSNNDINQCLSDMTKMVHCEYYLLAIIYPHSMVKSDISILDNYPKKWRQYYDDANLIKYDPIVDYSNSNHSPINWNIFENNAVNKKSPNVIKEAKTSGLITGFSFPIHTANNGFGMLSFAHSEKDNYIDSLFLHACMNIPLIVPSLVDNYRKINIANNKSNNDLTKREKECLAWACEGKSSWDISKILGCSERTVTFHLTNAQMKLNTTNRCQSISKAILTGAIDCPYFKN
In words: Antagonist activity at Vibrio fischeri ESI 114 (delta-LuxI) LuxR assessed as inhibition of OHHL-induced quorum sensing activation at 10 uM relative to untreated control. The gist of the method: (§1)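 LuxR reporter in V. fischeri ESI 114 (Δ-LuxI), compounds screened at 10 μM in triplicate. For inhibition, cells challenged with 2 μM OHHL. Agonism normalized to native ligand at 100 μM. Negative controls with no ligand subtracted as background.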

In assay [6] the target is T2, Transcriptional activator protein LuxR (Aliivibrio fischeri). In words: Agonist activity at Vibrio fischeri ESI 114 (delta-LuxI) LuxR assessed as activation of quorum sensing at 10 uM relative to OHHL. The gist of the method:
as §1

The target of assay [7] is T3, Transcriptional activator protein TraR (Agrobacterium tumefaciens) (UniProt P33905).
T3 sequence (whole entry): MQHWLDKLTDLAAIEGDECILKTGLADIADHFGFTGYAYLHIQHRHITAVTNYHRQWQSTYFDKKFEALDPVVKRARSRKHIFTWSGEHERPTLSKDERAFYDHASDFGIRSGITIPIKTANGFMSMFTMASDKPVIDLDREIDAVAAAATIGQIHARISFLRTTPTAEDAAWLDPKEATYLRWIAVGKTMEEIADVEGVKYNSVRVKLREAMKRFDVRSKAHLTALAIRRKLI
The experiment in a line: Antagonist activity at Agrobacterium tumefaciens WCF (pCF372) TraR assessed as inhibition of OOHL-induced quorum sensing activation at 10 uM relative to untreated control.

The target in assay [8] is T3, Transcriptional activator protein TraR (Agrobacterium tumefaciens). In words: Agonist activity at Agrobacterium tumefaciens WCF (pCF372) TraR assessed as activation of quorum sensing at 10 uM relative to OOHL.

The record followed here is ChEMBL document CHEMBL1811866, “Design, synthesis, and biological evaluation of abiotic, non-lactone modulators of LuxR-type quorum sensing” (Bioorg Med Chem, 2011).

One may read the inhibition as the change of the read-out against control, counted positive when it falls.

Regarding `CCCCCCCCCC(=O)CC(=O)N[C@@H](C)C(=O)OC`, the Activity was 2% in assay [1], 0% in assay [4], 4% in assay [6] and 0% in assay [8]. In addition, the inhibition is -4% in assay [2], 23% in assay [3], 24% in assay [5] and -4% in assay [7].
Regarding `CCCCCCCCCC(=O)CC(=O)NCCc1ccccc1`, the Activity in assay [1] came to 0%; in assay [4] it was 0%; in assay [6] it was 1%; in assay [8] it was 0%. The inhibition in assay [2] is -4%; in assay [3] it was 5%; in assay [5] it was 7%; in assay [7] it was -4%.
As to `CCCCCCCCCC(=O)CC(=O)NCc1cccc([N+](=O)[O-])c1`, the Activity in assay [1] stood at 0%; in assay [4] it was 0%; in assay [6], 2%; in assay [8], 0%. Also, the inhibition was 41% in assay [2], 17% in assay [3], 44% in assay [5] and -6% in assay [7].
For `CCCCCCCCCC(=O)CC(=O)NC1CCCC1`, the Activity is 84% in assay [1], 54% in assay [4], 4% in assay [6] and -1% in assay [8]. In addition, the inhibition is -1% in assay [3], 89% in assay [5] and -3% in assay [7].
Turning to `CCCCCCCCCC(=O)CC(=O)NCc1ccco1`, the Activity was 0% in assay [1], 0% in assay [4], 4% in assay [6] and -1% in assay [8]. Also, the inhibition was 0% in assay [2], 26% in assay [3], -4% in assay [5] and 1% in assay [7].
On to `CCCCCCCCCC(=O)CC(=O)NCc1ccc(OC)cc1`, for which the Activity in assay [1] was 73%; in assay [4], 1%; in assay [6] it was 2%; in assay [8], 0%. Also, the inhibition in assay [3] is 38%; in assay [5], 15%; in assay [7], -8%.
